Screening data deposited in PubChem by several laboratories.
In the library only some 12% were active in any assay of this set; here they are far more common.
MT stabilize HCS: microtubule stabilizers in HeLa cells, primary screen, imaging, high-content imaging; HeLa tubulin immunostaining HCS, 24 h; share of cells brighter than vehicle mean+2SD; % tubulin-high responders, % at 10 µM; actives 0.83% (n = 200,000); AID 2205, 2009;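 active means plate Z-score above 3 for both tubulin-high and condensed-nucleus cell shares, with cell loss under 80%, at 10 µM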;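 further: anti alpha tubulin signal scored within the nucleus-defined area of each cell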
L major viab: Leishmania major promastigote growth inhibition, primary screen. Leishmania major promastigotes, resazurin fluorescence viability. inhibition, % at 10 µM. actives 9% (n = 200,000); in the data active means inhibition above about 50%;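 further: promastigotes grown with compound for 44 hours at 28 °C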
b-catenin transl: modulators of beta-catenin nuclear translocation, primary screen, imaging, HeLa cells, immunofluorescence, high-content | actives 0.3% (n = 190,000) | nuclear translocation activity, % at 5 µM | AID 1665, 2009;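 active means nuclear translocation activity above 50% at 5 µM, with a well cell count of 50 or more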;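 further: per-cell ratio of nuclear to cytoplasmic median beta-catenin stain intensity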
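Test system: HeLa cells, endogenous beta-catenin; Compound: single 5 µM dose plus 0.02–20 µM confirmation series; Times: compound exposure 24 h at 37°C; Signal: fluorescence imaging of beta-catenin antibody stain plus DAPI; Read-out: % activation, nuclear-to-cytoplasmic median beta-catenin signal ratio per cell.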
Dynein transport: inhibitors of GR-EGFP nuclear translocation, primary screen, dynein cargo transport inhibitor project, imaging, high-content, 3617.4 mouse cells; test concentration mostly 20 µM; stimulated with dexamethasone, 1 µM; hits give low values; z-score, hits read low; actives 0.47% (n = 220,000); AID 1381, 2008;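 active means plate z-score of nuclear minus cytoplasmic receptor signal below a set negative limit, without overly bright fluorescence or cell loss, cut at about -3.5 in these data, passing the limit was not always enough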;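 further: z-score of nuclear minus cytoplasmic ring GR-EGFP intensity difference per well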
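Buffer or medium: tet-free, stripped-serum medium; Also added: dexamethasone, 1.0 µM final; Technique: high-content fluorescence imaging after fixation; Times: 48 h induction, 1 h compound, 30 min dex at 37 °C; Read-out: per-cell GR-EGFP intensity, nucleus versus surrounding cytoplasmic ring, well-averaged.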
CHOP inh: inhibitors of CHOP promoter induction, primary screen, cell-based, unfolded protein response, luciferase reporter; CHO-K1 CHOP-promoter luciferase, tunicamycin-induced, 15-18 h; inhibition, % at 10 µM; actives 3.8% (n = 220,000);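 active means compounds that reduced the stress-induced luciferase reporter signal by more than about 70% of percent inhibition, limit read from the data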
Autophagy mod: autophagy modulators in MEF cells, primary screen, imaging, high-content, MEF GFP-LC3; MEF GFP-LC3 puncta imaging; test concentration mostly 10 µM; calls only at 10 µM (by protocol); actives 0.98% (n = 190,000);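 active means percentage of spot-positive cells more than 3 SD above its plate mean, without a fluorescence outlier flag or 80% toxicity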
Of the large screens only hits and unclear results are named; the others gave an inactive call.

COc1ccc(-n2c(CCc3ccccc3)nnc2SCC(=O)NCc2ccccc2)cc1	none
O=[N+]([O-])c1ccc(CSc2nnc(Cc3ccccc3)n2-c2ccc(F)cc2)cc1	Autophagy mod active
Cc1nc2c(cnn2-c2ccccc2Cl)c(=O)n1-c1ccc(C(C)C)cc1	none (no result: b-catenin transl)
Cc1sc2nc(CN3CCCC3)nc(N3CCN(S(=O)(=O)c4cccs4)CC3)c2c1C	L major viab 56
C=CCc1cc(Cl)ccc1OCCCNC(C)CC (stereo not given)	L major viab 100
CCCCCC(=O)Nc1nc(C)c(-c2csc(Nc3cc(OC)ccc3OC)n2)s1	L major viab 50.8
Cc1ccc(NC(=O)c2ccc(OCc3c(C)noc3C)cc2)cc1	none (no result: MT stabilize HCS, L major viab, Autophagy mod)
Cc1cccc(-n2nnnc2SCn2nnc3ccccc3c2=O)c1	Autophagy mod active (no result: b-catenin transl)
Cc1ccc(NC(=O)N(Cc2cccnc2)Cc2ccco2)cc1C	L major viab 92.3
Cc1ccc(C(=O)OCC(=O)c2c[nH]c3ccccc23)cc1NC(=O)c1ccco1	L major viab 69.2
O=C(CSCc1ccc(Cl)cc1)N/N=C/c1ccc(OCC(=O)Nc2ccccc2)cc1	none
N#Cc1ccccc1CSc1ccc(-c2nc3ccccc3[nH]2)cn1	none
COc1cccc(C2=NN(C(=O)c3cccs3)C(O)(C(F)(F)F)C2)c1 (stereo not given)	CHOP inh 75
Cc1cc(C)cc(-c2nc(-c3ccncc3)no2)c1	CHOP inh 84 (no result: b-catenin transl)
O=C1CC(c2ccco2)Cc2nc(Nc3ccc(F)cc3)ncc21 (stereo not given)	none
Cc1cc(C)n(-c2nc(NCCC(C)C)c3c4c(sc3n2)COC(C)(C)C4)n1	L major viab 71
c1ccc(Cn2c(CNc3nc4ccccc4n3CCN3CCOCC3)nc3ccccc32)cc1	L major viab 58.5
O=C(NCc1ccc(F)cc1)c1ccc(S(=O)(=O)Nc2cccc(C(F)(F)F)c2)cc1	L major viab 66
O=C(NNC(=O)c1cc2cc3ccccc3nc2s1)c1cccc(Cl)c1	none (no result: b-catenin transl)
COC(=O)c1ccc(NC(=S)N2CCN(Cc3ccccc3Cl)CC2)cc1	none
COc1cc(/C=N/N2CCOCC2)ccc1OCc1ccc(Cl)cc1	none
CC(C)(C)c1ccc(C(=O)CSc2nc3ccccc3c(=O)[nH]2)cc1	CHOP inh 74.5
CCOC(=O)C1=C(CNCc2ccc(C)cc2)NC(=O)NC1c1cc(C)ccc1C (stereo not given)	L major viab 100
Cc1cccc2cc(CN(Cc3ccc(F)cc3)Cc3nnnn3C3CCCC3)c(=O)[nH]c12	none
O=[N+]([O-])/C(C(Cl)=C(Cl)Cl)=C(/Sc1ccccc1)N1CCCCC1	none (no result: MT stabilize HCS, L major viab, Autophagy mod)
CS(=O)(=O)N1CCN(C2C3CC4CC(C3)CC2C4)CC1 (stereo not given)	L major viab 80
O=C(c1ccc(S(=O)(=O)Cc2ccccc2F)c([N+](=O)[O-])c1)N1CCCCCC1	none
COc1cc(/C=C2\SC(=S)N(CC(=O)Nc3ccc(O)cc3)C2=O)cc(OC)c1OC	none
Cc1ccc(NC(=O)/C(C#N)=C/c2cn(CC(=O)NCc3ccco3)c3ccccc23)cc1C	none
CCOC(=O)NC(c1ccccc1)C1CCCCC1=O (stereo not given)	none (no result: b-catenin transl)
Cc1cccc(NC(=O)Cn2nnc(-c3ccc(CN4CCCC4)cc3)n2)c1C	none
CC(Sc1ccccc1)C(=O)NN=C1CCCCCCC1 (stereo not given)	none
COc1ccccc1NC(=O)Cn1nnc(-c2ccccc2NC(=O)c2cccs2)n1	none
O=C(CN1CCCC1)NC12CC3CC(CC(C3)C1)C2	L major viab 51
CCOC(=O)c1c(OCC)[nH]c2c1cc(O)c1ccccc12	L major viab 99
Cc1ccccc1NC(=S)Nc1ccc2[nH]c(=O)[nH]c2c1	none (no result: MT stabilize HCS, L major viab, Autophagy mod)
NCCc1nc(-c2ccccc2)cs1	none
CN(C)CCOc1ccccc1C(C)(C)C	none
O=C1C(=O)N(CCCn2ccnc2)C(c2cccnc2)/C1=C(/O)c1ccccc1 (stereo not given)	none (no result: b-catenin transl, CHOP inh)
